T cell modulator: modulates CD8 T cell binding to vesicles. 2C CD8+ T cell-vesicle binding, flow cytometry; stronger effect = lower value. response (vesicle binding), % at 7 µM. hit rate 0.068% among 330,000. AID 2052;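 active = response, share of CD8 T cells binding vesicles, and their 90th percentile fluorescence all below set limits, cut at about 80% in these data, passing the limit was not always enough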;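 also: values below 100% mean blocked vesicle binding to the CD8+ T cells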
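Material: murine 2C transgenic CD8+ T lymphocytes / Also added: QL9-peptide-loaded Drosophila micro-vesicles bearing Ld, ICAM-1 and B7-1 / Schedule: binding step 1.5 h, 37 °C, antibody labelling 20 min, ice / Signal: flow cytometry, PE anti-B7-1 (FL2) versus Alexa647 anti-CD8 (FL8), PFA-fixed / Evaluation: percent CD8+ FL2 mean versus row control / Benchmarks: naked versus QL9-loaded vesicles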
MPTP inh: blocks calcium-induced mitochondrial swelling; inhibition, % at 10 µM; hit rate 1.4% among 360,000; isolated mouse mitochondria, Ca2+ swelling absorbance, 30 min;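 active = inhibition of 50% or more, scaled per plate between neutral and stimulator controls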;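 also: 0% = DMSO wells given calcium and 100% = 1 mM EGTA wells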
rCAG binder: r(CAG) repeat RNA binding | inhibition, % at 3 µM | hit rate 1.3% among 370,000 | TO-PRO-1 dye displacement fluorescence;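 active = inhibition above the plate cutoff, the mean of all test compounds on that plate plus 3 SD, cut at about 35% in these data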;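 also: 0% = DMSO alone and 100% = 100 µM mitoxantrone as full dye displacement; higher means more dye released from RNA so lower well fluorescence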
B2AR ag: human beta-2 adrenergic receptor agonism by FAP; P07550; hit rate 0.43% among 340,000; AID 504454; response, % (concentration not given with the values); Am2.2-beta2AR cells, FAP receptor internalization, flow cytometry;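 active = response above a set limit, near 3 SD of response in nonfluorescent compounds, cut at about 42% in these data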
Target sequence (P07550 whole entry, looked up): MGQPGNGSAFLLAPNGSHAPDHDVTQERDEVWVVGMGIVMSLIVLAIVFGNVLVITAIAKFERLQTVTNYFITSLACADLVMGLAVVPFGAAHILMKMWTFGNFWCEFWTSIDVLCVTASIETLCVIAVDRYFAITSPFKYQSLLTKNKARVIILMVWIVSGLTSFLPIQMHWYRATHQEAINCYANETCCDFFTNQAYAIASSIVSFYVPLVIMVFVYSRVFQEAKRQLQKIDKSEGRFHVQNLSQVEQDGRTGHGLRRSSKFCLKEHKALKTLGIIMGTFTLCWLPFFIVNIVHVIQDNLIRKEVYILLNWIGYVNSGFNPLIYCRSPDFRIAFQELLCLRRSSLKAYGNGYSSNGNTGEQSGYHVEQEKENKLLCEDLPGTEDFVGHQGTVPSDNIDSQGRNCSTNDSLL
V-ATPase pHluor: alters yeast V-ATPase proton transport; S. cerevisiae, pHLuorin cytosolic pH fluorescence; response, % at 10 µM; hit rate 0.37% among 350,000; AID 504577; in the data active = response mostly above about 7.3%, no sharp cut-off; inactive = mostly below about 5.4%; also: actives read high
Exocytosis inh: lytic granule exocytosis inhibition. TALL-104 LAMP-1 surface exposure, flow cytometry; cells stimulated with thapsigargin and PMA. hit rate 0.66% among 360,000. inhibition, % at 10 µM;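 active = inhibition above about 55%, limit read from the data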
rCAG bind conf: r(CAG) RNA repeat binding, confirmation | shares compounds with rCAG binder | TO-PRO-1 dye displacement fluorescence | inhibition, % at 3 µM | hit rate 70% among 4,300 | AID 652065;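 active = inhibition above a per-plate cutoff, the mean inhibition of sample wells plus 3 SD, cut at about 35% in these data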;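 also: loss of TO-PRO-1 fluorescence as compound displaces dye from 1x1 AA loop RNA; 0% = DMSO only wells and 100% = 100 µM mitoxantrone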
DNA CAG counter: counter-screen for rCAG RNA binders: DNA CAG dye complex inhibitors | shares compounds with rCAG binder | d(CAG) DNA oligo TO-PRO-1 dye displacement, fluorescence | AID 652068 | inhibition, % at 3 µM | hit rate 94% among 4,300;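 active = inhibition above its plate's cutoff, the mean test-well inhibition plus 3 SD, cut at about 4.8% in these data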;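 also: 0% = DNA dye mix with DMSO and 100% = 100 µM mitoxantrone; hits displace the dye from DNA and so lower well fluorescence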
Numbers without * were called inactive; i = inactive; / = not tested or not shown. A selection: hits, their analogues and other compounds. The true share with any hit is near 3.8%.

SMILES | T cell modulator | MPTP inh | rCAG binder | B2AR ag | V-ATPase pHluor | Exocytosis inh | rCAG bind conf | DNA CAG counter
CC(=O)N1N=C(c2ccc(Br)cc2)OC12CCCC2 | 275.3 | 2.2 | -0.8 | -2.4 | -8.5 | -0.4 | / | /
Cc1ccc(-c2c(C(=O)NC3CCCC3)oc(=O)c3ccccc23)cc1 | / | / | 2.9 | / | / | / | / | /
O=C(O)CN1C(=O)/C(=C2\SC(=S)N(C(Cc3ccccc3)C(=O)O)C2=O)c2ccccc21 (stereo not drawn) | 463.0 | 0.2 | 69.2* | -14.5 | -2.4 | -4.5 | 46.8* | 12.1*
COc1ccccc1N=c1oc2cc(O)ccc2cc1C(N)=O | 205.7 | 2.5 | 40.0* | 4.6 | 3.8 | -0.8 | 5.9 | 2.0
Cc1ccc(NC(=O)c2cc(NC(=O)CCC(=O)O)ccc2N2CCCCC2)cc1 | 237.7 | -3.7 | 10.9 | -1.5 | 1.6 | -2.2 | / | /
O=C(NC(=S)Nc1ccc(S(=O)(=O)Nc2nccs2)cc1)c1ccc(Br)o1 | 346.8 | -0.8 | 46.9* | 3.6 | -0.2 | 1.3 | 33.3 | 11.9*
COc1ccc2c(c1)c1ccc3c(c1n2C)C(=O)C=CC3=O | / | 3.8 | 53.6* | 96.3* | -1.2 | -19.5 | 11.1 | 8.3*
Cc1cc(-c2n[nH]c(=S)n2N=Cc2ccc(-c3ccccc3)cc2)n[nH]1 | / | / | 41.5* | / | / | / | 35.3* | 8.9*
Cc1cccc(S(=O)(=O)Nc2nc3ccccc3nc2NCc2ccco2)c1 | 238.8 | -3.0 | 44.0* | -1.3 | 0.9 | -4.6 | 32.3 | 7.3*
COC(=O)[C@]12C[C@H](CC(=O)NCc3cccc(C(F)(F)F)c3)C(=O)N(Cc3ccco3)C1=C[C@H](COCc1ccccc1)O[C@@H]2C | / | / | 1.0 | / | / | / | / | /
CCN(CC)S(=O)(=O)c1cc(NS(=O)(=O)c2cccc(Cl)c2Cl)ccc1C | 0.0 | 18.9 | 41.7* | 10.9 | -0.5 | -2.2 | 40.6* | 11.9*
O=C(CSc1nnc(-c2cccs2)o1)c1cccc([N+](=O)[O-])c1 | / | / | 4.5 | / | / | / | / | /
O=C(Nc1ccccc1C(=O)O)c1cc(S(=O)(=O)Nc2ccccc2)ccc1Cl | 416.4 | 1.3 | 46.1* | -1.3 | 1.5 | 2.7 | 35.3* | 7.3*
COCc1cc(C)nc2sc(C(=O)OC(C)C)c(N)c12 | 254.8 | -0.4 | -5.4 | -4.7 | 1.1 | -12.7 | / | /
COc1ccc(-c2c/c(=N\c3nc(-c4ccccc4)c(C)s3)c3ccccc3o2)cc1O | 151.6 | 3.6 | 38.8* | -26.1 | -1.4 | 18.8 | 33.9 | 14.8*
O=[N+]([O-])c1ccc(-c2nc(Nc3cccc(O)c3)c3ccccc3n2)cc1 | / | 2.8 | 47.8* | 25.0 | 5.7 | 31.8 | 28.2 | 13.0*
CC(C)c1ccc(CN2CCC(Oc3ccc(C(=O)N4CCCC4)cc3)CC2)cc1 | 211.4 | 0.3 | -11.4 | 3.6 | -2.1 | 0.1 | / | /
NS(=O)(=O)c1ccc(CCNCc2cc(Cl)ccc2OCc2ccccc2)cc1 | 173.4 | 15.8 | -1.2 | 8.0 | -0.7 | 7.4 | / | /
COC(=O)N/N=C/c1cc(N=Nc2ccccc2Cl)ccc1O | 333.5 | 5.5 | 21.4 | 14.8 | 2.5 | 0.0 | / | /
Cc1ccccc1-n1c(C)cc(/C=N/Nc2ccc([N+](=O)[O-])cn2)c1C | 245.8 | 0.2 | 5.9 | 11.5 | 4.2 | -2.9 | / | /
COc1ccc(N(C(=O)c2ccco2)C(C(=O)NC2CCCC2)c2ccncc2)cc1 (stereo not drawn) | 198.1 | -1.7 | 0.4 | -3.8 | 1.7 | -7.1 | / | /
O=C(CN1CCCc2ccccc21)NCc1ccc(Cl)cc1 | / | / | 5.3 | / | / | / | / | /
COc1ccc(CN2CN3Cc4cc(OC)ccc4C3CS2(=O)=O)cc1 (stereo not drawn) | / | / | 5.2 | / | / | / | / | /
COc1ccc(NS(=O)(=O)c2ccc(Cl)c(NC(=O)c3ccccc3F)c2)cc1 | 137.5 | 1.2 | 11.8 | -10.4 | 2.1 | -19.8 | / | /
COc1ccc(-c2cc3c(=O)n(CC(=O)NCCN4CCCC4)nc(C)n3n2)cc1 | 474.6 | -2.2 | 8.7 | -6.4 | 2.7 | 0.4 | / | /
Cc1ccc(S(=O)(=O)Nc2cc(-c3ccc(Cl)cc3)nn2C)cc1 | 239.1 | 4.2 | 47.7* | 5.0 | -0.5 | -1.0 | 48.3* | 11.2*

From PubChem
